Reference: ChEMBL document CHEMBL2413009, “Synthesis and structure activity relationship of imidazo[1,2-a]pyridine-8-carboxamides as a novel antimycobacterial lead series” (Bioorg Med Chem Lett, 2013)
In brackets after ≈: the same amount, converted by molar mass.

How the values were obtained:
[1] = test system: Mycobacterium tuberculosis; test: Antimycobacterial activity against Mycobacterium tuberculosis H37Rv ATCC 27294 after 7 days by broth microdilution method; type: functional; conditions: H37Rv ATCC 27294, 168 h
A549 = test: Cytotoxicity against human A549 cells; type: cell-based
[2] = Aqueous solubility of the compound in 0.1 M sodium phosphate buffer at pH 7.4 after 24 hrs; type: physicochemical
[3] = test system: Mycobacterium tuberculosis; test: Cidality activity against Mycobacterium tuberculosis H37Rv ATCC 27294 assessed as log reduction in bacterial numbers up to 28 days; type: functional, organism-based
Summary of the method: (§1)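 Replicating Mtb grown aerobically in Middlebrook 7H9 broth and exposed to a range of compound concentrations up to 32 µg/mL. Bacterial numbers were followed over time as kill kinetics, and the result is expressed as log reduction in bacterial numbers.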

[4] = test system: Mycobacterium tuberculosis; test: Cidality activity against Mycobacterium tuberculosis H37Rv ATCC 27294 assessed as log reduction in bacterial numbers at 32 ug/mL up to 28 days; type: functional; summary of the method: as §1
[5] = Intrinsic clearance in mouse microsomes; type: ADME, Microsome
[6] = Fraction unbound in mouse plasma after 5 hrs by rapid equilibrium dialysis method; type: ADME, cell-free
Staphylococcus aureus = test: Antibacterial activity against Staphylococcus aureus by broth microdilution method; type: functional
Haemophilus influenzae = test: Antibacterial activity against Haemophilus influenzae by broth microdilution method; type: functional
Escherichia coli = test: Antibacterial activity against Escherichia coli by broth microdilution method; type: functional
Streptococcus pneumoniae = test: Antibacterial activity against Streptococcus pneumoniae by broth microdilution method; type: functional
[7] = Lipophilicity, log D of the compound in 0.01 M sodium phosphate at pH 7.4 after 5 hrs by shake-flask technique; type: physicochemical
[8] = Intrinsic clearance in human microsomes; type: ADME, Microsome
Summary of the method: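 Intrinsic clearance was measured in human microsomal preparations and is reported in µl/min/mg.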

[9] = Fraction unbound in human plasma after 5 hrs by rapid equilibrium dialysis method; type: ADME, cell-free

COc1ccn2cc(-c3cccc(-c4cncc(O[C@H]5CCOC5)c4)c3)nc2c1C(N)=O
MIC [1]: 12.5 µM | IC50 (A549): > 100 µM | solubility at 24 h [2]: 600 µM (≈ 258 µg/mL)

COc1cccc(-c2cccc(-c3cn4cccc(C(N)=O)c4n3)c2)c1
MIC [1]: 2 µg/mL | Activity [3]: Dose-dependent effect | solubility at 24 h [2]: < 1 µM | log10cfu [4]: 2

COc1cncc(-c2cccc(-c3nc4c(C(N)=O)cccc4o3)c2)c1
MIC [1]: 2 µg/mL | solubility at 24 h [2]: 2 µM (≈ 0.691 µg/mL)

NC(=O)c1nccn2cc(-c3cccc(-c4cncc(OC[C@H]5CCCO5)c4)c3)nc12
MIC [1]: 6.25 µM | IC50 (A549): > 100 µM | solubility at 24 h [2]: 40 µM (≈ 16.6 µg/mL)

COc1cncc(-c2cccc(-c3nc4c(C(N)=O)cccn4n3)c2)c1
MIC [1]: 2 µg/mL | solubility at 24 h [2]: 18 µM (≈ 6.22 µg/mL)

COc1cncc(-c2cccc(-c3cn4ccnc(C(N)=O)c4n3)c2)c1
MIC [1]: 12.5 µM | IC50 (A549): > 100 µM | microsomal CLint [5]: 58 µL/min/mg | fraction unbound at 5 h [6]: 0.04 | solubility at 24 h [2]: 10 µM (≈ 3.45 µg/mL)

COc1cncc(-c2cncc(-c3cn4cccc(C(N)=O)c4n3)c2)c1
MIC [1]: > 32 µg/mL | solubility at 24 h [2]: 3.5 µM (≈ 1.21 µg/mL)

COc1ccn2cc(-c3cccc(-c4cncc(OC[C@H]5CCCO5)c4)c3)nc2c1C(N)=O
MIC [1]: 1 µg/mL | solubility at 24 h [2]: 120 µM (≈ 53.3 µg/mL)

COc1cncc(-c2cccc(-c3nc4c(C(N)=O)cccc4[nH]3)c2)c1
MIC [1]: 4 µg/mL | solubility at 24 h [2]: 3 µM (≈ 1.03 µg/mL)

NC(=O)c1cccn2cc(-c3cccc(-c4cncc(OC[C@H]5CCCO5)c4)c3)nc12
MIC (Staphylococcus aureus): > 200 µM | MIC [1]: 0.25 µg/mL | MIC (Haemophilus influenzae): > 200 µM | MIC (Escherichia coli): > 200 µM | MIC (Streptococcus pneumoniae): > 200 µM | solubility at 24 h [2]: 5.3 µM (≈ 2.2 µg/mL)

NC(=O)c1cccn2cc(-c3cccc(-c4cncc(OCC(F)F)c4)c3)nc12
MIC (Staphylococcus aureus): > 200 µM | MIC [1]: 3.12 µM | MIC (Haemophilus influenzae): > 200 µM | IC50 (A549): > 100 µM | MIC (Escherichia coli): > 200 µM | MIC (Streptococcus pneumoniae): > 200 µM | solubility at 24 h [2]: < 1 µM

CNC(=O)c1cccn2cc(-c3cccc(-c4cncc(OC)c4)c3)nc12
MIC [1]: 2 µg/mL | solubility at 24 h [2]: 5.5 µM (≈ 1.97 µg/mL)

COc1cncc(-c2cccc(-c3cn4ccc(OC)c(C(N)=O)c4n3)c2)c1
MIC [1]: 2 µg/mL | logD at 5 h [7]: 2.3 | microsomal CLint [5]: 48 µL/min/mg | fraction unbound at 5 h [6]: 0.049 | microsomal CLint [8]: 56 µL/min/mg | fraction unbound at 5 h [9]: 0.02 | solubility at 24 h [2]: 40 µM (≈ 15 µg/mL)

COc1cncc(-c2cccc(-c3cn4cccc(C(=O)N(C)C)c4n3)c2)c1
MIC [1]: > 32 µg/mL | solubility at 24 h [2]: 10 µM (≈ 3.72 µg/mL)

CN(C)CCOc1cncc(-c2cccc(-c3cn4cccc(C(N)=O)c4n3)c2)c1
MIC [1]: 16 µg/mL | microsomal CLint [8]: 47 µL/min/mg | fraction unbound at 5 h [9]: 0.073 | solubility at 24 h [2]: 320 µM (≈ 128 µg/mL)

COc1cncc(-c2cccc(-c3cn4cccc(C(N)=O)c4n3)c2)c1
MIC [1]: 0.5 µg/mL | microsomal CLint [5]: 113 µL/min/mg | fraction unbound at 5 h [6]: 0.019 | solubility at 24 h [2]: < 1 µM

COc1cncc(-c2cc(-c3cn4cccc(C(N)=O)c4n3)ccn2)c1
MIC [1]: 16 µg/mL | solubility at 24 h [2]: 22 µM (≈ 7.6 µg/mL)

NC(=O)c1cccn2cc(-c3cccc(-c4cncc(OCCF)c4)c3)nc12
MIC (Staphylococcus aureus): > 200 µM | MIC [1]: 0.78 µM | MIC (Haemophilus influenzae): > 200 µM | IC50 (A549): > 100 µM | MIC (Escherichia coli): > 200 µM | logD at 5 h [7]: 3.7 | MIC (Streptococcus pneumoniae): > 200 µM | microsomal CLint [8]: 75 µL/min/mg | fraction unbound at 5 h [9]: 0.01 | solubility at 24 h [2]: 16 µM (≈ 6.02 µg/mL)

NC(=O)c1cccn2cc(-c3cccc(-c4cccc(F)c4)c3)nc12
MIC [1]: 16 µg/mL | solubility at 24 h [2]: < 1 µM

CCN(CC)CCNC(=O)c1cccn2cc(-c3cccc(-c4cncc(OC)c4)c3)nc12
MIC [1]: 4 µg/mL | solubility at 24 h [2]: > 2460 µM

COc1cncc(-c2cc(-c3cn4cccc(C(N)=O)c4n3)ccc2F)c1
MIC [1]: > 32 µg/mL | solubility at 24 h [2]: < 1 µM
